High-throughput results: PubChem BioAssay, The Scripps Research Institute Molecular Screening Center
An excerpt weighted towards active compounds, which were near 2.7% of everything screened.
RBBP9 inhibitor: blocks human serine hydrolase RBBP9 | inhibition, % at 7.94 µM | recombinant RBBP9, FP-Rh probe fluorescence polarization | O75884 | hit rate 0.2% among 220,000;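 active means inhibition above the campaign mean of all tested compounds plus 3 SD, cut at about 14% in these data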;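 further: plate controls were DMSO wells with RBBP9 for no effect and wells lacking RBBP9 protein for full effect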
Target sequence (O75884 whole entry, looked up): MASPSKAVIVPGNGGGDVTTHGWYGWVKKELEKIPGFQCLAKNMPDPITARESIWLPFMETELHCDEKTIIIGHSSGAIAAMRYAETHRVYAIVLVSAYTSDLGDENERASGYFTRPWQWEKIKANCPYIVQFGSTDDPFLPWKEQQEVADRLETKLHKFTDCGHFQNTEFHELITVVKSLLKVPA
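Test system: recombinant human RBBP9; Timing: 30 min then 45 min, 25 °C; Detection: fluorescence polarization; Control set: RBBP9 with DMSO as uninhibited control, no-protein wells as full inhibition; Compound dosing: one concentration, 7.94 µM nominal, 0.794% DMSO; Probe or stimulus: FP-Rh activity-based probe, 375 nM before mixing.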
SIAE primary: blocks human sialic acid acetylesterase; Q9HAT2; SIAE FP-Rh probe binding, fluorescence polarization; inhibition, % at 9.66 µM; hit rate 0.69% among 370,000; AID 1053197;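 active means inhibition above a cutoff: mean of compounds within the control limits plus 3 SD of those, cut at about 17% in these data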;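 further: 0% = plate median of compound wells and 100% = probe without SIAE protein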
PRMT1 inh: inhibitors of human PRMT1 | Q99873 | recombinant PRMT1, activity-based probe fluorescence polarization | inhibition, % at 2.79 µM | hit rate 1.3% among 370,000;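 active means inhibition above about 21% made by adding two undisclosed values, limit read from the data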
GSTO1 counter: blocks human GSTO1 in RBBP9 counter-screen; P78417; recombinant GSTO1, activity-based probe fluorescence polarization; inhibition, % at 5.96 µM; hit rate 1.1% among 300,000; AID 1974;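 active means inhibition above the campaign mean inhibition plus 3 SD, cut at about 35% in these data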;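 further: 0% = GSTO1-1 with DMSO and 100% = wells lacking GSTO1-1 enzyme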
Target sequence (P78417 whole entry, looked up): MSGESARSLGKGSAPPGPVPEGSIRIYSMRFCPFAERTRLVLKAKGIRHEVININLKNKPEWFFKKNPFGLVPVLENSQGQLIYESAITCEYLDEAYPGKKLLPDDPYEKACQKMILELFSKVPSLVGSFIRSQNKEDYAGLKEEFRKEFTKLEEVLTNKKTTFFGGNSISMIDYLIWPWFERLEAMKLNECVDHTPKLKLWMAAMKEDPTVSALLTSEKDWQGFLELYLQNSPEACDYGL
PAD4 inh: inhibitors of human PAD4 | inhibition, % at 6.36 µM | recombinant PAD4, RCA probe fluorescence polarization | hit rate 0.41% among 330,000;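 active means percent inhibition above a cutoff equal to the mean of all tested compounds plus 3 SD, cut at about 15% in these data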;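 further: 0% = PAD4 with RCA probe and DMSO and 100% = probe without PAD4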
PAD4 FP conf: confirmation of human PAD4 inhibitors; shares compounds with PAD4 inh; recombinant PAD4, RCA probe fluorescence polarization; inhibition, % at 6.36 µM; hit rate 28% among 1,200; AID 488796;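 active means mean inhibition across replicates above the hit cutoff set by the earlier primary screen, cut at about 15% in these data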;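 further: inhibitors block active-site labeling by the probe so polarization falls; 0% = PAD4 with probe and DMSO and 100% = probe without PAD4 enzyme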
SIAE inh conf: confirmation of human SIAE inhibitors | shares compounds with SIAE primary | SIAE FP-Rh activity-based probe, fluorescence polarization | AID 1117263 | inhibition, % at 9.66 µM | hit rate 13% among 2,300;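 active means mean inhibition of the replicates above the hit cutoff set in the primary screen, cut at about 17% in these data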;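 further: 0% = SIAE with DMSO and probe and 100% = probe without SIAE; inhibitors lower polarization as more probe stays unbound to SIAE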
* marks the source's active call; other numbers are inactive results.

COc1cc(C(=S)N2CCOCC2)cc(OC)c1OC(=O)Cc1ccccc1 was read as RBBP9 inhibitor 1, SIAE primary 19*, PRMT1 inh 0, GSTO1 counter 9, PAD4 inh -6 and SIAE inh conf 5.
`O=c1cc(C2CCNCC2)[nH][nH]1` gave RBBP9 inhibitor -10, SIAE primary 0, PRMT1 inh 16, GSTO1 counter 19, PAD4 inh 37* and PAD4 FP conf -1.
`Oc1ccc2c3c1O[C@H]1c4[nH]c5ccccc5c4C[C@@]4(O)[C@@H](C2)N(CC2CC2)CC[C@]314` gave SIAE primary 5, PRMT1 inh -3, GSTO1 counter 3 and PAD4 inh -4.
Screening CN1CC=C2C(C#N)=C(N)C(C#N)(C#N)C(c3ccncc3)C2C1 (stereo not drawn) returned RBBP9 inhibitor -6, GSTO1 counter 13, PAD4 inh 27* and PAD4 FP conf 7.
CCOC(=O)Cn1cc(C=C2C(=O)N(C)C(=O)N(C)C2=O)c2ccccc21 was read as SIAE primary -15, PRMT1 inh 16, GSTO1 counter 2 and PAD4 inh -6.
O=C1CC(c2cccnc2)=NN1c1ccccc1 was read as RBBP9 inhibitor -5, SIAE primary 28*, PRMT1 inh 1, GSTO1 counter 31, PAD4 inh 52*, PAD4 FP conf 2 and SIAE inh conf -7.
C#CC1(O)CCC2C3CCC4=C/C(=N/OCC(=O)NCC(=O)NC(C(=O)O)C(C)C)CC[C@]4(C)C3CC[C@@]21C (stereo partly drawn) was read as SIAE primary 0 and PRMT1 inh -2.
Screening CCN(CC)c1ccc(/C=N/c2sc3c(c2C#N)C2CCN3CC2)c(O)c1 returned RBBP9 inhibitor -5, GSTO1 counter 5 and PAD4 inh -1.
Screening O=C1NC(=O)N(c2ccccc2)C(=O)/C1=C/C=C/c1ccco1 returned RBBP9 inhibitor -11, SIAE primary -9, PRMT1 inh 15, GSTO1 counter 12 and PAD4 inh -3.
N#CC[N+]1(CCCNP2(=O)C=C(c3ccccc3)OC(c3ccccc3)=C2)CCOCC1 was read as RBBP9 inhibitor -7, SIAE primary 18*, PRMT1 inh -2, GSTO1 counter 8, PAD4 inh 1 and SIAE inh conf -4.
Screening O=c1c2ccccc2[se]n1-c1ccccc1 returned RBBP9 inhibitor -84, SIAE primary 6, PRMT1 inh 95*, GSTO1 counter -20, PAD4 inh 75* and PAD4 FP conf 80*.
O=C1/C(=C/c2cc([N+](=O)[O-])ccc2Cl)N2CCC1CC2 was read as RBBP9 inhibitor 3, SIAE primary 1, PRMT1 inh 1, GSTO1 counter 3 and PAD4 inh 2.
`Cc1cc(OCC(=O)O)c2c3c(c(=O)oc2c1)CCCC3` gave RBBP9 inhibitor 6, SIAE primary 3, PRMT1 inh -1, GSTO1 counter -19 and PAD4 inh -2.
CC1(O)CCC2C3CCC4=CC(=O)CCC4=C3C=CC21C (stereo not drawn) was read as SIAE primary 19*, PRMT1 inh -2 and SIAE inh conf 0.
`COC(=O)C1=C(c2ccc(C(C)=O)cc2)C[C@@H]2CC[C@H]1N2C(=O)N1CCCC1` gave SIAE primary -7, PRMT1 inh -3 and PAD4 inh 1.
O=[N+]([O-])c1ccc(O)c([N+](=O)[O-])c1 was read as SIAE primary 7, PRMT1 inh -3, GSTO1 counter 3 and PAD4 inh 1.
C#C[C@]1(O)CC[C@H]2[C@@H]3CCC4=Cc5nc6nc7ccccc7n6cc5C[C@]4(C)[C@H]3CC[C@@]21C was read as SIAE primary -7, PRMT1 inh 13, GSTO1 counter -8, PAD4 inh 19* and PAD4 FP conf 9.
`CCN(CC)c1ccc(N=Cc2c(O)n(-c3cc(OC)ccc3OC)c(=O)[nH]c2=O)cc1` gave RBBP9 inhibitor 1, SIAE primary 25*, PRMT1 inh 16, GSTO1 counter 17, PAD4 inh 18*, PAD4 FP conf 2 and SIAE inh conf 5.
